Data: ChEMBL document CHEMBL1138628, “Synthesis, in vitro and computational studies of protein tyrosine phosphatase 1B inhibition of a small library of 2-arylsulfonylaminobenzothiazoles with antihyperglycemic activity” (Bioorg Med Chem, 2009)
Blank lines part the entries; values can stand above or below the compound they belong to. The source made the active and inactive calls. The calls are words filed in the database; no cut-off is given here.

What was measured:
[1] = biological target: T1, Tyrosine-protein phosphatase non-receptor type 1 (Homo sapiens) (UniProt P18031); assay: Inhibition of human recombinant PTP1B expressed in Escherichia coli TB1 assessed as residual activity at 40 uM
T1 sequence (whole entry): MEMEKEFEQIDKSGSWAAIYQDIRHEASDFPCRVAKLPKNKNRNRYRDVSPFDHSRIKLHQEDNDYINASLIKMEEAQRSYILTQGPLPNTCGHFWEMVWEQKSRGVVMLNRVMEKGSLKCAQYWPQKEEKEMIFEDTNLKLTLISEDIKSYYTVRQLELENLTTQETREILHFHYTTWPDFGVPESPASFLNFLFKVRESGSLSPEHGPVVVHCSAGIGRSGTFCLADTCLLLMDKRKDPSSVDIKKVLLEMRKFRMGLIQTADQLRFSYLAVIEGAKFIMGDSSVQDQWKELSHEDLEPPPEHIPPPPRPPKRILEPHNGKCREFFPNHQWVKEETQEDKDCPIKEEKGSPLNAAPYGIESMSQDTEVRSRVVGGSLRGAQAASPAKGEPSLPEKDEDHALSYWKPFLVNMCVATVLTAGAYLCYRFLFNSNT
Summary of the method: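 Single-point screen at 37 °C, pH 7.0: compound at 40 µM final (from 20 mM DMSO solution) in buffer with 2 mM pNPP. Reaction started with 0.16 µg human recombinant PTP-1B in 1 ml. p-Nitrophenol read at 400 nm. Residual activity given as % of DMSO control; quadruplicate.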

[2] = biological target: T1, Tyrosine-protein phosphatase non-receptor type 1 (Homo sapiens); assay: Reversible inhibition of human recombinant PTP1B expressed in Escherichia coli TB1 assessed as complete recovery of residual enzyme activity at 4 deg C at 100 uM after 1 hr
[3] = biological target: T1, Tyrosine-protein phosphatase non-receptor type 1 (Homo sapiens); assay: Reversible inhibition of human recombinant PTP1B expressed in Escherichia coli TB1 assessed as complete recovery of residual enzyme activity at 37 deg C at 100 uM after 1 hr
[4] = biological target: T1, Tyrosine-protein phosphatase non-receptor type 1 (Homo sapiens); assay: Inhibition of human recombinant PTP1B expressed in Escherichia coli TB1-catalyzed hydrolysis of p-nitrophenyl phosphate assessed as decrease in hydrolysis rate by slow binding assay
Summary of the method: (§1)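 Time-course of pNPP hydrolysis by recombinant PTP-1B at several inhibitor concentrations, with p-nitrophenol release followed continuously at 400 nm. Initial rates and curve linearity examined, either without enzyme–inhibitor preincubation or after 30 min preincubation.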

[5] = biological target: T1, Tyrosine-protein phosphatase non-receptor type 1 (Homo sapiens); assay: Inhibition of human recombinant PTP1B expressed in Escherichia coli TB1-catalyzed hydrolysis of p-nitrophenyl phosphate assessed as decrease in hydrolysis rate preincubated for 30 mins by slow binding assay; summary of the method: as §1
[6] = biological target: T2, Tyrosine-protein phosphatase non-receptor type 1 (Homo sapiens, UniProt P18031); assay: Inhibition of human recombinant PTP1B expressed in Escherichia coli TB1 assessed as residual activity
T2 sequence (P18031 whole entry): T1 sequence (whole entry)
Summary of the method: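 Tagged human PTP-1B produced in E. coli TB1 from pGEX-2T, affinity-purified, thrombin-cleaved, gel-filtered. Run at 37 °C, pH 7.0, in 0.075 M β,β-dimethylglutarate with 1 mM EDTA and 1 mM DTT, substrate 2 mM pNPP (Km). IC50 used varying inhibitor, 10 nM enzyme, KOH stop, p-nitrophenol at 400 nm. Fit of vi/vo versus concentration; quadruplicate.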

[7] = biological target: T1, Tyrosine-protein phosphatase non-receptor type 1 (Homo sapiens); assay: Inhibition of human recombinant PTP1B expressed in Escherichia coli TB1-catalyzed hydrolysis of p-nitrophenyl phosphate assessed as decrease in hydrolysis rate using 25 mM pNPP as substrate
Summary of the method: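 Rates at 37 °C, pH 7.0, with 25 mM pNPP (12.5-fold Km), with inhibitor at 2.5, 5.0, 10, 25, 50, 100 and 200 µM. Residual activity measured to test for partial inhibition; quadruplicate.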

[8] = biological target: T2, Tyrosine-protein phosphatase non-receptor type 1; assay: Inhibition of human recombinant PTP1B expressed in Escherichia coli TB1 by double reciprocal plot analysis
Summary of the method: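 Initial hydrolysis rates at 37 °C, pH 7.0, across pNPP 0.5–40 mM, with several inhibitor concentrations (e.g. 0, 5, 10, 20, 30 µM). Data analysed as Lineweaver–Burk (1/v vs 1/[S]) plots to assign inhibition type; quadruplicate.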

Rattus norvegicus = assay: Antihyperglycemic activity against STZ-nicotinamide-induced diabetes in overnight fasted Wistar rat assessed as decrease in glycemia at 100 mg/kg, administered intragastrically after 5 to 7 hrs by glucose oxidase method; assay type: functional
Summary of the method: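 Male Wistar rats (200–250 g) made diabetic by i.p. nicotinamide 110 mg/kg (saline), then 15 min later i.p. streptozotocin 65 mg/kg (citrate pH 4.5), after overnight fast; hyperglycemia confirmed at 72 h. Test compounds 100 mg/kg or glibenclamide 5 mg/kg given orally as 1% Tween 80 suspension, n = 5. Caudal vein glucose (glucose oxidase glucometer) at 0, 1, 3, 5, 7 h; % variation versus 0 h.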

Compound: CCOc1ccc2nc(NS(=O)(=O)c3ccc(Cl)cc3)sc2c1
Activity [1]: inactive

Compound: COc1ccc2nc(NS(=O)(=O)c3ccc([N+](=O)[O-])cc3)sc2c1
Activity [1]: inactive

Compound: COc1ccc(Cl)cc1C(=O)NCCc1ccc(S(=O)(=O)NC(=O)NC2CCCCC2)cc1
Activity (Rattus norvegicus): Active

Compound: O=[N+]([O-])c1ccc(S(=O)(=O)Nc2nc3ccc(Cl)cc3s2)cc1
Activity [1]: inactive

Second part, led by results:

Activity [1]: Active | Activity [2]: Active | Activity [3]: Active | Activity [4]: Active | Activity [5]: Active | IC50 [6]: 40.9 µM | Activity [7]: Active | Ki [8]: 20.4 µM
Compound: CCOc1ccc2nc(NS(=O)(=O)c3ccc([N+](=O)[O-])cc3)sc2c1

Activity [1]: inactive
Compound: CC(=O)Nc1ccc(S(=O)(=O)Nc2nc3ccc([N+](=O)[O-])cc3s2)cc1

Activity [1]: Active | Activity [2]: Active | Activity [3]: Active | Activity [4]: Active | Activity [5]: Active | IC50 [6]: 19.5 µM | Activity [7]: Active | Ki [8]: 7.1 µM
Compound: Cc1ccc2nc(NS(=O)(=O)c3ccc([N+](=O)[O-])cc3)sc2c1
Activity (Rattus norvegicus; route intragastric): 27%
